Shown are actives, neighbours in structure and some others; about 3.5% of the full set was active somewhere.
MrgX1 allo act – allosterically activates human MrgX1 receptor signaling | B-score at 10 µM | actives 0.63% (n = 310,000) | MrgX1-HEK293, Fluo-4 calcium flux, FDSS; stronger effect = higher value;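 active = plate-corrected calcium response at least 3 library SD above typical, normal starting fluorescence, not activating the receptor alone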;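 also: compound read alongside a low EC10 to EC30 dose of BAM8-22 agonist; peak minus trough fluorescence over baseline measured at the second addition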
Target sequence (Q96LB2 whole entry, looked up): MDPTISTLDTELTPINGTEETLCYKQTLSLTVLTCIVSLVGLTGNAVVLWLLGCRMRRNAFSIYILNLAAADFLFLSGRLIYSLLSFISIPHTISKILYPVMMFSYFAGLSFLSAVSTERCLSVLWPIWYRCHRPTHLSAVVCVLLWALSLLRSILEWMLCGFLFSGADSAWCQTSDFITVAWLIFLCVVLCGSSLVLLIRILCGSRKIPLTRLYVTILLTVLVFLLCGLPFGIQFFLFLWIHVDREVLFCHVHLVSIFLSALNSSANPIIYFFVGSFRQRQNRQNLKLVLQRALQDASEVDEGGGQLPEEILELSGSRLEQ
MrgX1 ag – activates human MrgX1 receptor signaling; B-score at 10 µM; MrgX1-HEK293 cells, Fluo-4 calcium fluorescence, agonist mode; stronger effect = higher value; Q96LB2; actives 0.44% (n = 310,000);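 active = calcium response B-score plate-corrected fluorescence ratio at least 3 library SD, with starting fluorescence B-score inside 5 SD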
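Assay system: stable human MrgX1 HEK293 cell line. Quantity: 15,000 cells per well. Schedule: cells plated overnight, dye loaded 0.5 h 37 °C, 0.5 h room temperature. Detection: Fluo-4 NW calcium-flux fluorescence, kinetic read. Read-out basis: peak-minus-minimum fluorescence over baseline, converted to B scores. Control set: positive and negative control wells on each plate.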
RGS4 block – inhibitors of human RGS4. P49798. HEK293 M3R/RGS4 inducible, Fluo-4 calcium flux; stronger effect = higher value; triggered by carbachol at its EC20. B-score at 10 µM. actives 0.45% (n = 310,000);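 active = B-score, a plate-corrected calcium signal, over three deviations above library mean, with baseline fluorescence within five deviations of library mean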;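 also: RGS4 expression induced by doxycycline in cells with stable M3 receptor; B-score is computed from the integrated fluorescence ratio over baseline after carbachol; higher B-score means a larger calcium signal and so more RGS4 inhibition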
Target sequence (P49798 whole entry, looked up): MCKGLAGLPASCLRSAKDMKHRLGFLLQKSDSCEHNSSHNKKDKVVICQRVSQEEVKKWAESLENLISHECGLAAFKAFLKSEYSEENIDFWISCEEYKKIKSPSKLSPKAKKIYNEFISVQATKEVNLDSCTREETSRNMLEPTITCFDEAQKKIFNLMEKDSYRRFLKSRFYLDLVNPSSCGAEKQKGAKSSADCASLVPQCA
RGS4 act – potentiators or activators of RGS4; HEK293 M3R/inducible RGS4, carbachol calcium flux Fluo4; stronger effect = lower value; B-score at 10 µM; actives 0.92% (n = 310,000);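 active = B-score of the integrated calcium signal more than 4 SD below the library mean, with starting fluorescence not abnormally high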;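 also: negative B-score means reduced calcium response which marks RGS4 activation or potentiation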
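Reagent: ECmax carbachol challenge; Test system: M3R-expressing HEK293 line, RGS4 induced by doxycycline; Schedule: overnight RGS4 induction, 30 min dye load 37 °C, 20 min compound RT; Detection: calcium dye Fluo4 fluorescence; Read-out: Agonist-evoked peak-minus-minimum fluorescence over baseline, integrated ratio, B score.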
MrgX1 antagonist – antagonists of human MrgX1 receptor. MRGX1-HEK293 calcium flux, Fluo-4, BAM8-22 antagonism; stronger effect = lower value. B-score at 10 µM. actives 1.3% (n = 310,000);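 active = calcium-response B-score plate-corrected more than 3 library SD below zero, starting fluorescence within 5 deviations, no agonist response on first addition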;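 also: peak minus trough fluorescence over baseline after final BAM8-22 challenge near maximal dose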
RGS4 act valid – RGS4 activation, validation assay | shares compounds with RGS4 act | inhibition, % at 10 µM | actives 89% (n = 1,100) | AID 602282 | HEK293 M3R/RGS4 inducible, carbachol calcium flux Fluo4;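 active = inhibition above 3 SD of the buffer control wells, cut at about 41% in these data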;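 also: signal is the integrated peak-minus-minimum Fluo4 fluorescence over baseline ratio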
M3R Ca counter – RGS4 activator counter-screen hit in non-induced cells; HEK293 M3R non-induced RGS4, Fluo4 calcium flux; after carbachol challenge at its EC90; inhibition, % at 10 µM; shares compounds with RGS4 act; actives 82% (n = 1,100);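 active = inhibition exceeding 3 SD of buffer-only control wells, cut at about 26% in these data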;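 also: percent drop in integrated peak-minus-baseline over baseline Fluo4 ratio after carbachol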
* hit, by the source's call; i = inactive; . = no result shown; ! = not confirmed by another sample.

SMILES	MrgX1 allo act	MrgX1 ag	RGS4 block	RGS4 act	MrgX1 antagonist	RGS4 act valid	M3R Ca counter
Oc1ccc(-c2nc3ccccc3s2)c(O)c1	i	i	i	-7.9*	i	0	0
CCC(=O)Nc1nonc1-c1nc2ccccc2n1N(C(=O)CC)C(=O)CC	i	i	i	-8.6*	i	0	0
CC(=O)Nc1ccc(NC(=O)COC(=O)c2cc(S(=O)(=O)N(C)C)ccc2N2CCCC2)cc1	i	i	i	i	i	.	.
CCCc1cc(C(=O)N2CCN(c3ccc(C(F)(F)F)cn3)CC2)sc1C	i	i	i	-11*	i	83*	56*
CN1/C(=C\C(=O)Nc2ccc(F)cc2)C(C)(C)c2ccccc21	i	i	i	-8.8*	i	50*	26*
COc1ccccc1N1CCN(C(=O)c2ccc3c(Cl)c4c(nc3c2)CCCC4)CC1	i	i	i	-9.7*	i	86*	79*
CCC(C)[C@H](NC(=O)N1CCN(C)CC1)C(=O)OC (some centres not stated)	i	i	.	.	i	.	.
Cc1cc(=O)n(C(NC(=O)c2ccccc2)C(=O)c2ccccc2)cn1 (configuration not stated)	i	i	i	-9.2*	i	0	0
CCc1ccc(NC(=S)N2CCN(S(=O)(=O)c3ccccc3)CC2)cc1	i	i	i	i	i	.	.
Cc1cc(/C=C(/C#N)c2nc3ccccc3[nH]2)c(C)n1-c1cc(C(=O)O)cc(C(=O)O)c1	.	.	i	-7.9*	.	52*	44*
Cc1ccc(S(=O)(=O)Nc2ccccc2-c2ccccc2NS(=O)(=O)c2ccc(C)cc2)cc1	i	i	i	i	i	.	.
CCOC(=O)CSc1nc(-c2cccs2)nc2c1c(=O)n(C)c(=O)n2C	i	i	i	i	i	.	.
c1ccc2nc3c(cc2c1)CCCCC3	i	i	i	i	i	.	.
Cc1nc2nc(SCC(=O)NCCCN3CCCCCC3)nn2c(C)c1Cc1ccccc1Cl	i	i	i	-7.9*	i	82*	45*
Cc1csc(NC(=O)c2sc3nc(-c4cccs4)ccc3c2N)n1	i	93*	i	-8.9*	i	88*	83*
COc1ccc(N2C(=O)CC(N(CCc3ccccc3)C(=O)c3ccccc3)C2=O)cc1 (configuration not stated)	i	i	i	-11*	i	0	0
CCN(CC)C(=O)CSc1ncnc2c(-c3ccc(OC)cc3)nsc12	i	i	i	i	i	.	.
O=C1CC2(CCCCCC2)Oc2ccc(Cl)cc21	i	i	i	i	i	.	.
COc1ccc2nc(NC(=O)C3CCCO3)sc2c1 (configuration not stated)	i	i	i	i	i	.	.
Cc1ccc(CCNC(=O)C23CN(Cc4ccccc4)CC2C(c2cccc([N+](=O)[O-])c2)=NO3)cc1 (configuration not stated)	i	i	i	i	i	.	.
CCCCc1cc(O)c(CCCC)c(O)c1	i	i	i	-8*	-11*	92*	88*
CC1Oc2ccccc2C(=O)N(CC(=O)c2ccc3c(c2)OCCO3)C1=O (configuration not stated)	i	i	i	i	i	.	.
COC(=O)C(C)Sc1nc2c(cnn2-c2ccc(F)cc2)c(=O)[nH]1 (configuration not stated)	i	i	i	i	i	.	.
CC(Sc1nc2c(cc1C#N)CCCCC2)C(=O)O (configuration not stated)	i	i	i	i	i	.	.
CCOC(=O)c1c(NC(=O)COC(=O)c2nc(Cl)ccc2Cl)sc(C(=O)NC)c1C	i	i	i	i	i	.	.
SMILES	MrgX1 allo act	MrgX1 ag	RGS4 block	RGS4 act	MrgX1 antagonist	RGS4 act valid	M3R Ca counter
Cc1cccc(NC(=O)C2CCN(S(=O)(=O)c3c(C)c(C)cc(C)c3C)CC2)n1	i	i	i	-11*	i	90*	64*
COc1ccc2cc3cc(C(=O)Nc4ccccc4N4CCN(C)CC4)oc3nc2c1	i	i	i	-8.9*	i	40*	0
COc1ccc(-c2nc(SCC(=O)NC3CCCCC3)n[nH]2)cc1	i	i	i	i	i	.	.
COC(=O)c1ccc(C)c(NC(=O)CCNC(=O)c2ccc([N+](=O)[O-])cc2)c1	i	i	i	i	i	.	.
Cc1cnc(NC(=O)C2=C(O)c3ccccc3S(=O)(=O)N2C)s1	i	i	i	-9.5*!	i	0	0
CCOC(=O)Cn1c(-c2ccccc2)cc(SC)c(C#N)c1=O	i	i	i	-9.2*	i	90*	79*
COc1ccc2[nH]c(C)cc(=O)c2c1	i	i	i	i	i	.	.
C/C(=N\Nc1ccc2nncn2n1)c1ccc(Br)s1	i	i	i	i	i	.	.
COc1cccc(C(=O)C2CCCN(Cc3cn(CC(N)=O)c4ccccc34)C2)c1 (configuration not stated)	i	i	i	i	i	.	.
Cc1cc2nc(/C=C/c3nc4cc(C)c(C)cc4[nH]3)[nH]c2cc1C	i	i	i	i	i	.	.
Brc1cccc(OCCCN2CCCCCC2)c1	i	i	i	-8.5*	i	76*	84*
COc1ccc(NC2=C(NCCO)C(=O)c3ccccc3C2=O)cc1	i	i	i	i	i	.	.
CCN(Cc1ccccc1)Cc1ccc(OCc2ccccc2)cc1	i	i	i	-8.3*	i	93*	70*
CC(C)CC(c1nnnn1Cc1cccs1)N1CCN(c2nc3ccccc3s2)CC1 (configuration not stated)	i	i	i	-12*	i	92*	71*
CCOc1cc(CNCCSc2nnnn2C)cc(Br)c1OCc1ccc(F)cc1	i	i	i	i	i	.	.
Nc1ccc(Oc2ccc(F)cc2)nc1	i	i	i	i	i	.	.
O=C(CN1CCCC1)N1c2ccccc2Sc2ccccc21	i	i	i	-9.5*	i	92*	69*
